Assay results of several laboratories.
Compare with care: the assays were run in different laboratories.
Target: Bone morphogenetic protein receptor type-2 (BMPR2, Homo sapiens, UniProt Q13873)
Sequence (Q13873 27-1038, as in one of the studies): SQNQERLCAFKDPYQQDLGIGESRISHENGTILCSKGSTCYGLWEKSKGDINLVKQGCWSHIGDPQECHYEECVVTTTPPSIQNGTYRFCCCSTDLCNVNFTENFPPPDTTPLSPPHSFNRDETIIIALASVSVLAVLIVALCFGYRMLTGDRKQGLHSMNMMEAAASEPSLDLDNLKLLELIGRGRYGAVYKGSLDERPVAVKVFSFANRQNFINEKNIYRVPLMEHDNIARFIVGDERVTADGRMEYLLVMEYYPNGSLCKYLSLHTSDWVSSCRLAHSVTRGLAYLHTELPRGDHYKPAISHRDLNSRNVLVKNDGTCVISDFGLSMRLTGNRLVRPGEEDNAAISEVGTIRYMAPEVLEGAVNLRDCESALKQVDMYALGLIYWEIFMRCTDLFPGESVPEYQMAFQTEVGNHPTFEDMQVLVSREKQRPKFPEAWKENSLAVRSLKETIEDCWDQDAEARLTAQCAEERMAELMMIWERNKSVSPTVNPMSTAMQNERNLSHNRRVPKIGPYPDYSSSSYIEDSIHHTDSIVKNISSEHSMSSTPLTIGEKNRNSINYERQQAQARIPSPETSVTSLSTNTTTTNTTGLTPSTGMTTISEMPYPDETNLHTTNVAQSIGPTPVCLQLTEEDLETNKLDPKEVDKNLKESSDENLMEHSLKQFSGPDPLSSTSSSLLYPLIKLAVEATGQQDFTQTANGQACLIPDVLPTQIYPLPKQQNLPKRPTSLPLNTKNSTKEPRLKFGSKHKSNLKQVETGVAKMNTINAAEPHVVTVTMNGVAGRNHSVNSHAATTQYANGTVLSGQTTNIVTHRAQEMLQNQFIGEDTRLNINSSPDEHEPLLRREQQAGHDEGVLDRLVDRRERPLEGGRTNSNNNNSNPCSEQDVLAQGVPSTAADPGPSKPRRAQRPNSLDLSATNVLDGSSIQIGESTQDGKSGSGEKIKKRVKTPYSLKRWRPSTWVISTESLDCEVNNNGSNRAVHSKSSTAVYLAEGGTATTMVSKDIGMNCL

| SMILES | assay | conditions | remaining binding |
| --- | --- | --- | --- |
| F[C@@H]1CCN(c2nccc(-c3cnn4ncccc34)n2)C1 | binding | 1 µM | 100% |
| O=C(NCc1ncc(C(F)(F)F)cc1Cl)c1ccc2c(c1)C1(CCS(=O)(=O)CC1)[C@H](C1CC1)N2S(=O)(=O)c1ccc(F)cc1 | cell-free assay, competition with immobilised ligand | 1 µM | 80% |
| N#Cc1ccccc1CSc1nnc2c(n1)[nH]c1ccccc12 | binding, competition with immobilised ligand | 10 µM | 90% |
| CN(C)c1nccc(-c2cnc3ncccn23)n1 | binding | 1 µM | 67% |
| COc1cnc(Nc2cccc(S(N)(=O)=O)c2)nc1N1CCN(c2ccccc2)CC1 | binding, competition with immobilised ligand | 1 µM | 0.1% |
| NS(=O)(=O)c1cc(NC(=O)Cc2ccccc2)ccc1Oc1cccc(Cl)c1 | cell-free assay, competition with immobilised ligand | 1 µM | 73% |
| CCN1CCN(Cc2ccc(C(=O)Nc3ccc(C)c(Oc4ccc5c(c4)CC(=O)N5)c3)cc2C(F)(F)F)CC1 | binding, competition with immobilised ligand | 1 µM | 100% |
| C[C@@H]1CN(c2ccc3ncc(-c4ccc5[nH]nc(C6CC6)c5c4)n3n2)C[C@H](C)O1 | binding, competition with immobilised ligand | 0.5 µM | 56% |
| O=C(c1ccc(Nc2ncc(Cl)c(-c3cc4ccccc4s3)n2)cc1)N1CCC(N2CCCC2)CC1 | binding, competition with immobilised ligand | 1 µM | 29% |
| Cc1c(NC(=O)c2cc(C(N)=O)nc3cc(F)ccc23)c(C(F)(F)F)nn1Cc1ccc(C(C)(C)C)cc1 | cell-free assay, competition with immobilised ligand | 1 µM | 100% |
| O=C(NCCCN1CCOCC1)c1ccc(Nc2nccc(-c3cc4ccccc4s3)n2)cc1 | binding, competition with immobilised ligand | 1 µM | 66% |
| COc1cccc(CNC(=O)c2nc3scc(COCc4ccc(C(=O)O)cc4)c3c(=O)[nH]2)c1 | cell-free assay, competition with immobilised ligand | 1 µM | 71.8% |
| O=C(NCC1CCOCC1)c1n[nH]cc1NC(=O)c1c(F)cccc1F | binding, competition with immobilised ligand | 1 µM | 86% |
| CS(=O)(=O)N1CCCC(NC(=O)[C@H](CCC2CCCCC2)NC(=O)c2ccc(CNC(=O)c3cnc4ccccn34)cc2)C1 (stereo partly drawn) | cell-free assay, competition with immobilised ligand | 0.1 µM | 100% |
| COc1ccnn2ncc(-c3ccnc(N(C)C)n3)c12 | binding | 1 µM | 65% |
| CNCc1ccccc1-c1csc([C@@H](C)Nc2nc(C)nc3cc(OC)c(OC)cc23)c1 | cell-free assay, competition with immobilised ligand | 1 µM | 100% |
| CN(CCCC(F)(F)F)c1nccc(-c2cnn3ncccc23)n1 | binding | 1 µM | 97% |
| CC(C)(C)c1ccc(-c2nc(CBr)nn2-c2cccc(O)c2)cc1 | cell-free assay, competition with immobilised ligand | 10 µM | 81% |
| N[C@@H]1CCN(c2nccc(-c3cnn4ncccc34)n2)C1 | binding | 1 µM | 100% |
| Nc1ncc2c(n1)-c1c([nH]c3ccc(C#CC4CC4)cc13)CCCC2 | binding, competition with immobilised ligand | 1 µM | 96% |
| Cc1cnn2ncc(-c3ccnc(N(C)C)n3)c2c1 | binding | 1 µM | 99% |
| CSc1cccnc1N1CCN(Cc2nc3ccccc3[nH]2)CC1 | cell-free assay, competition with immobilised ligand | 1 µM | 80% |
| C[C@@H]1CCN(c2nccc(-c3cnn4ncccc34)n2)C1 | binding | 1 µM | 90% |
| O=C(c1ccc(Nc2ncc(Cl)c(-c3ccc(Cl)s3)n2)cc1)N1CCC(N2CCCC2)CC1 | binding, competition with immobilised ligand | 1 µM | 28% |
